Tests used:
[1] = system: MS2 coat protein; experiment: apparent Kd, MS2 coat protein; higher = weaker binding; RNA-MaP array; theophylline 2 mM where present
Outline: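 Designs were transcribed by stalled E. coli RNA polymerase on Illumina sequencing-chip clusters. They were titrated with SNAP-549-labelled MS2 coat protein from 0.7 or 1.5 nM, doubling to 3 µM, in 100 mM Tris-HCl pH 7.5, 80 mM KCl, 4 mM MgCl2, BSA, DTT, yeast tRNA and Tween-20, without and then with constant ligand. The apparent Kd is the median of filtered per-cluster fits after normalisation of green signal to red-channel RNA signal and control-cluster median Fmax.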

[2] = system: MS2 coat protein; experiment: apparent Kd, MS2 coat protein; higher = weaker binding; RNA-MaP array
Outline: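 On an Illumina sequencing chip, sequenced DNA templates served for transcription of the designed RNAs, which were then bound at room temperature by fluorescently labeled MS2 coat protein at 1.5 nM to 3 μM, with or without input ligand. Apparent Kd is the median of the fits to each cluster's binding curve. Only designs measured on at least 10 clusters were kept.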

[3] = designed as: ON switch for theophylline, no ligand
[4] = ligand present: theophylline, designed as: ON switch for theophylline
[5] = designed as: OFF switch for theophylline, no ligand
[6] = ligand present: theophylline, designed as: OFF switch for theophylline

Row | Sequence | apparent Kd [1, 3] | apparent Kd [1, 4] | apparent Kd [1, 5] | apparent Kd [1, 6] | also measured
1 | GAGACAUGAGGAUCACCCAUGUUAGAUGAUACCAGUUAGAGAAGGAGCCCUUGGCAGCGUAAAUCUAGAGCCUAUGACGACAUGU | 13.4 nM | 14.2 nM |  |  | 
2 | CUCGAGUUAUGAGAUACCAGACUAUAGUUUACAUGAGGAUCACCCAUGUUAUGGGUGGUGGUCCCUUGGCAGCUCAUAUGUUUAA |  |  | 60.1 nM | 284 nM | 
3 | AACAUGAGGAUCACCCAUGUAUUGGGUGAUACCAGCCUGAAUAAUGGCCCUUGGCAGCACCGCGCUAACUUUAUGUCUGCGAAAC | 127 nM | 138 nM |  |  | 
4 | AUGUCGUUGAAUAUAGCGGCUUGGAGUGAUACCAGCAUGAUCCAAUGCCCUUGGCAGCAUAACAUGAGGAUCACCCAUGUUCCAG | 57.6 nM | 74.6 nM |  |  | 
5 | GGAUAGAUAGGAGAUACCAGAUACAUCAACAUGAGGAUCACCCAUGUGUCUGCACUAAGUGUCCCUUGGCAGCUCGGAGAUCUGA | 32.3 nM | 20.5 nM |  |  | 
6 | CCAUAUGUAACUGAUACCAGUGUACUGACAUGAGGAUCACCCAUGUUGGGUUUUGUUGUACACCCUUGGCAGCAGAAUCAUAUGG |  |  | 62.4 nM | 80.4 nM | 
7 | UUAAAUGUGACGGAUACCAGCGUGUUGUAGAACAUGAGGAUCACCCAUGUAGUGAUCGAGCGCCCUUGGCAGCUGGUAUGUUUGA | 180 nM | 532 nM |  |  | 
8 | AAUAACAUGAGGAUCACCCAUGUAAAAGAUACCAGAGUGAUGAUCCUCCCUUGGCAGCUUAAAACGCUAUUGGAAACAAUAGCGA | 80.5 nM | 168 nM |  |  | 
9 | ACACCGAAAGGUGCAUUUACCUUAUCAGAUACCAGACUUUACGUUGUCCCUUGGCAGCUGUAUCACAUGAGGAUCACCCAUGUUG | 15.5 nM | 16.5 nM |  |  | 
10 | AUACCUAAUGAGUCGUGUAACUUUUCAGAUACCAGACUUUUCGUUGUCCCUUGGCAGCUGUUUUACAUGAGGAUCACCCAUGUUG |  |  | 15.9 nM | 38.1 nM | 
11 | AUAUGAUCAUAUGAUACCAGAAAUGGUAUUCCUUUGUUUCUUACAUGAGGAUCACCCAUGUUCCCUUGGCAGCAUAUGAUCAUAU |  |  | 187 nM | 251 nM | 
12 | ACAUGAAGAUUAAUCGUGGGCAUACUCGAUACCAGUAUUUUAACCUACCCUUGGCAGCGACAUGAGGAUCACCCAUGUGAGAUGA |  |  | 21.6 nM | 28.9 nM | 
13 | UGUUUGGUGCGCGAGUGUUGGAUAAAUGAUACCAGUGUAGAUGUACGCCCUUGGCAGCGUAUCCGAACAUGAGGAUCACCCAUGU | 37.7 nM | 67.2 nM |  |  | 
14 | AGUGUUAUAACUGAUACCAGACCUUUGCUUAUACAUGAGGAUCACCCAUGUAAAAUGGCUGUCCCUUGGCAGCAGAGAAUACACA | 46 nM | 16.5 nM |  |  | 
15 | UAAAAUAAUAAUGAUACCAGCCCUCCCUCCCGGGACAUGAGGAUCACCCAUGUCUCUCCCGGCCCUUGGCAGCAUAAAUAAUAAU | 11.1 nM | 14.2 nM |  |  | 
16 | UGUUUGGUGCGCGAGUGUUGGAUAAUUGAUACCAGUGUAGAUGUACGCCCUUGGCAGCGAAUCCGAACAUGAGGAUCACCCAUGU | 32.5 nM | 87.2 nM |  |  | 
17 | GGUGGGACUUGUGAUACCAGCCCAAUUCGAAUCGAAUUGCACAUGAGGAUCACCCAUGUCGGCCCUUGGCAGCAUGAGUAUUUAU | 312 nM | 16.8 nM |  |  | 
18 | GGUGAUCCGUAUCACCGGAUCAUCGGUGAUACCAGCAUCGAAAGAUGCCCUUGGCAGCACCAACAUGAGGAUCACCCAUGUAAUA | 120 nM | 25.9 nM |  |  | 
19 | ACAAGUCCUCAUGAUACCAGCGAUGAGACAAAGUCUCAACAUGAGGAUCACCCAUGUACUCGCCCUUGGCAGCAUACGGUUUUUG | 415 nM | 43.6 nM |  |  | 
20 | ACGACGCAUAGUGAUACCAGCACAACAUGAGGAUCACCCAUGUCACAUAUGUUGUAAUAAUGCCCUUGGCAGCACUAUGCGUCAG | 52 nM | 87.3 nM |  |  | 
21 | GUAUGGAAACAUACUAGGGUAUCAUGAGAUACCAGUACAGAAAUGUACCCUUGGCAGCUCUAGCAUACAUGAGGAUCACCCAUGU |  |  | 14 nM | 22.9 nM | 
22 | AAGCUGCCAAGAACAUGGGUGAAAUGUGAUACCAGCUAGGAAACUAGCCCUUGGCAGCACAUGAGGAUCACCCAUGUAAUAAUAA |  |  | 352 nM | 93.7 nM | 
23 | UAAAUAUUACUGGGUAAGGUAUAAAUAGAUACCAGCCAGAUAACUGGCCCUUGGCAGCUAAACAUGAGGAUCACCCAUGUAUAAU | 37 nM | 116 nM |  |  | 
24 | UCGCACAUGAGGAUCACCCAUGUACUAGAUACCAGUGACGCGGUGCACCCUUGGCAGCUGGUGCUGAGUGAUGGUUCCCUCGGCA |  |  | 119 nM | 143 nM | 
25 | UCUGGGUGCGCAAGGACCUGGAGUUGCGAUACCAGCACGGUAACGUGCCCUUGGCAGCGCACAUGAGGAUCACCCAUGUGGUGUU |  |  | 310 nM | 388 nM | 
26 | UAUAUAUAGAUGGAUACCAGCAGAGAAAACGUUUAUCCUAACAUGAGGAUCACCCAUGUAUGCCCUUGGCAGCUGUUUAUAUAUA |  |  | 24.4 nM | 31.6 nM | 

Row | Sequence | apparent Kd [1, 3] | apparent Kd [1, 4] | apparent Kd [1, 5] | apparent Kd [1, 6] | also measured
27 | AAUAUAAGUGUAAUUAUAUGUAUCUCUGAUACCAGACUCUCAUGUGUCCCUUGGCAGCAGUUACAUGAGGAUCACCCAUGUAUUA | 103 nM | 31.9 nM |  |  | 
28 | ACAUGAGGAUCACCCAUGUUCCUCGCCGAUACCAGUGAAGAAUUACGCCCUUGGCAGCGGAAAGAGUAUUUUGGAGAUGAGGUAC |  |  | 69.8 nM | 83.5 nM | 
29 | UGACAUUGCUCAGAUACCAGACAUGAGGAUCACCCAUGUACCAAGAAAACGUACAUAAAUGUCCCUUGGCAGCUGAGCAAUGUCU |  |  | 524 nM | 713 nM | 
30 | AGCAUACAUUCUGAUACCAGAGACAUGAGGAUCACCCAUGUCCGAUCGUCCUGCCUCAGACUCCCUUGGCAGCAGGAUGUGUGCU |  |  | 13.9 nM | 33.4 nM | 
31 | ACUUGGUGGUGAUCCCUGCCAAGAGGUGAUACCAGCAUCGAAAGAUGCCCUUGGCAGCACCAACAUGAGGAUCACCCAUGUAAUA | 156 nM | 157 nM |  |  | 
32 | AUCGUACCUGAUGAUACCAGCAAUUGCUCGUAACAUGAGGAUCACCCAUGUGAUCAGUGAUGCCCUUGGCAGCAUGAUCGGUGCA | 262 nM | 35.4 nM |  |  | 
33 | ACGACGCAUAGUGAUACCAGUAGAACAUGAGGAUCACCCAUGUCUGUGACGCACAAACUCUGCCCUUGGCAGCACUAUGCGUCAG | 10.8 nM | 17.4 nM |  |  | 
34 | ACGUCACGUUUACUCGUGGUUUCGAUCGAUACCAGUAGCGAGAGUUACCCUUGGCAGCGACAUGAGGAUCACCCAUGUACGAAGA |  |  | 13.5 nM | 18.4 nM | 
35 | GGAAGCAGGACUGAUACCAGUCCAGCGAAUCAUACGACGCAACAUGAGGAUCACCCAUGUGACCCUUGGCAGCAGACUGCUACCG | 31.5 nM | 13.7 nM |  |  | 
36 | UAUUUGGUGCGCGAGUGUUGGAUAAUUGAUACCAGUGAAGAAGAGCGCCCUUGGCAGCGAAUCCUAACAUGAGGAUCACCCAUGU | 39.2 nM | 48.7 nM |  |  | 
37 | ACAUGAGGAUCACCCAUGUUCCUCAUUGAUACCAGUGAAUUUAGACGCCCUUGGCAGCGAGUUUUUUUAUAAGAUGUUUUUUUUU |  |  | 545 nM | 1110 nM | 
38 | AGUGUUAUAACUGAUACCAGACUCUCAUGUUUACAUGAGGAUCACCCAUGUUAUUUCUUUGUCCCUUGGCAGCAGAAUUUACACA | 317 nM | 49.3 nM |  |  | 
39 | GAGCUGAUGUAGAGCUAAUAUAAGAGAGAUACCAGUACAGAAAUGUACCCUUGGCAGCUCAACUUUACAUGAGGAUCACCCAUGU |  |  | 13.9 nM | 16.9 nM | 
40 | ACGAUAGGACAUGAGGAUCACCCAUGUGAUACCAGCCUGGAAACAGGCCCUUGGCAGCACAAAUACUCCAGAAACCUAUCGAAAA |  |  | 258 nM | 417 nM | 
41 | AUCUCAUAGAGUGAUACCAGACUACAUGAGGAUCACCCAUGUUACAUUUAAAUAUCAUUUGUCCCUUGGCAGCACAUGAAGUACA |  |  | 28 nM | 18 nM | 
42 | UCUCGGUCUUUCUUUCUCCGAGAAUAUGAUACCAGUUAGUUUUAUGGCCCUUGGCAGCAUAGAACAUGAGGAUCACCCAUGUGUU | 94.2 nM | 108 nM |  |  | 
43 | GAUGAACUAUAUGAUACCAGACAACAUGAGGAUCACCCAUGUGAUUGUCGUCCUCUGCCUGUCCCUUGGCAGCGUAUAGUUUAUC |  |  | 33.8 nM | 229 nM | 
44 | UAUAUAGUGAUGGAUACCAGCAGAGAAAACGUUUAUCCUAACAUGAGGAUCACCCAUGUAUGCCCUUGGCAGCUGUUGUUAUAUA |  |  | 20.1 nM | 28 nM | 
45 | CAGCCUGAUUGGUAAAUCCCUCAUCGUGAUACCAGUCGAGUGAUCGACCCUUGGCAGCACAUGAGGAUCACCCAUGUGCGCGUAA |  |  | 26.7 nM | 29.8 nM | 
46 | AAUAAGUAUCUGCUAGGUGAUCCAGCAGAUACCAGCUAGGAAACUAGCCCUUGGCAGCUGCAACAUGAGGAUCACCCAUGUAAUA |  |  | 444 nM | 228 nM | 
47 | AACCGAGGCUAUCCUCUACGACUAUGUGAUACCAGAAUAAUUUUAUUCCCUUGGCAGCAUGACAUGAGGAUCACCCAUGUCUCUU | 39.2 nM | 58.2 nM |  |  | 
48 | AUCGUACCUGAUGAUACCAGCAAUUGCUCGUAACAUGAGGAUCACCCAUGUGACCAGUGAUGCCCUUGGCAGCAUGAUCGGUGCA | 53.8 nM | 12.4 nM |  |  | 
49 | GGGAAUGAACGUGAUACCAGAGAUCCGGUCUCCGUCAAUAUACAUGAGGAUCACCCAUGUCUCCCUUGGCAGCACCGUCAUCGGG |  |  | 14.8 nM | 23.4 nM | 
50 | UUCAUUUUCUAGGAUAUGUACCAGAAAAUAGUUACAGAAGGAGAGACAUGAGGAUCACCCAUGUUGGCAACAGC |  |  |  |  | apparent Kd ([2]; designed as: OFF switch for flavin mononucleotide, no ligand): 10.7 nM; apparent Kd ([2]; ligand present: flavin mononucleotide, designed as: OFF switch for flavin mononucleotide): 11.6 nM
51 | GACGAACAUGAGGAUCACCCAUGUUAACCGAUCACCACGUUCAGAAGGAGGGACAUAACGAGCACCUAGGAUAUGACCAAACAC |  |  |  |  | apparent Kd ([2]; designed as: ON switch for flavin mononucleotide, no ligand): 24.2 nM; apparent Kd ([2]; ligand present: flavin mononucleotide, designed as: ON switch for flavin mononucleotide): 14.1 nM

From the EternaBench riboswitch data
